In ChEMBL document CHEMBL4350956, “Paired Utility of Aza-Amino Acyl Proline and Indolizidinone Amino Acid Residues for Peptide Mimicry: Conception of Prostaglandin F2α Receptor Allosteric Modulators That Delay Preterm Birth” (J Med Chem, 2019):
The source made the active and inactive calls. No cut-off for these calls is given here. Non-standard residues stand in square brackets, D forms with d. Residues, ends and D or L forms follow the SMILES beside them. *: point of attachment. Pro(trans-4-F) = O=C(O)[C@@H]1C[C@@H](F)CN1; Pro(cis-4-F) = O=C(O)[C@@H]1C[C@H](F)CN1; Pro(4R-NH2) = N[C@H]1CN[C@H](C(=O)O)C1; 3Pal = N[C@@H](Cc1cccnc1)C(=O)O; β3hF = N[C@H](CC(=O)O)Cc1ccccc1; PhAc = O=C(Cc1ccccc1)*; azaGly = NNC(=O)O

What was measured:
Mus musculus [1] = test: (§1) Suppression of PGF2alpha-induced premature delivery in Timed-pregnant CD-1 mouse assessed as inhibition of PGFalpha-induced myometrial contraction by measuring time of delay in labor at 10 mg administered subcutaneously followed by 0.1 mg, ip bolus injection on day 16 prior to PGF2alpha challenge (reference value: 2 hrs); type: functional
[2] = target: Prostaglandin F2-alpha receptor (Mus musculus) (UniProt P43117); test: Allosteric modulator activity at prostaglandin F2alpha receptor in CD-1 mouse myometrial strips assessed as inhibition of PGF2alpha- induced contraction at 1 uM pre-incubated for 20 mins followed by PGF2alpha challenge
Outline: (§2)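 Myometrial strips; baseline taken as mean tension of spontaneous contractions at start. Pretreated 20 min with modulator, then PGF2α challenge. Tension rise computed as […], X = PGF2α-induced change in mean tension (g), Y = initial reference response (g). % inhibition = (A-B)/A, A without and B with pretreatment. 5 experiments per group; means ± SEM.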

[3] = target: Prostaglandin F2-alpha receptor (Mus musculus) (UniProt P43117); test: Allosteric modulator activity at prostaglandin F2alpha receptor in CD-1 mouse myometrial strips assessed as inhibition of PGF2alpha- induced contraction at 10 uM pre-incubated for 20 mins followed by PGF2alpha challenge; outline: as §2
[4] = Solubility of the compound; type: physicochemical
Mus musculus [5] = test: Suppression of LPS-induced premature delivery in Timed-pregnant CD-1 mouse assessed as inhibition of LPS-induced myometrial contraction by measuring percentage of animals delivering at 20 mg administered subcutaneously followed by 0.1 mg, ip bolus injection on day 16 prior to LPS challenge and measured on day 17; type: functional; parameters: scale not given: the % may be the effect or the level left
Outline: (§3)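 Pregnant mice given LPS (E. coli endotoxin) intraperitoneally on gestational day 16. Test agent 20 mg/kg/day, started on day 16, before LPS; controls received saline. Delivery scored as percentage of animals delivered at 12, 15–24, 24–48 and 72 h after LPS. Average delivery time after LPS also recorded. 5–6 animals per treated group; n=10 for saline controls.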

Mus musculus [6] = test: Suppression of LPS-induced premature delivery in Timed-pregnant CD-1 mouse assessed as inhibition of LPS-induced myometrial contraction at 20 mg administered subcutaneously followed by 0.1 mg, ip bolus injection on day 16 prior to LPS challenge and measured up to day 19; type: functional, organism-based; outline: as §3
Mus musculus [7] = test: as §1, with “LPS-induced” for “PGF2alpha-induced”, “LPS-induced” for “PGFalpha-induced”, “20” for “10”, “LPS” for “PGF2alpha”, “12” for “2”; type: functional; outline: as §3
Mus musculus [8] = species on record: Mus musculus; test: Inhibition of spontaneous myometrial contraction in CD-1 mouse assessed as decrease in mean tension at 10 uM; type: functional, tissue-based; details: Myometrium

Sequence of Prostaglandin F2-alpha receptor (Mus musculus) (P43117 whole entry): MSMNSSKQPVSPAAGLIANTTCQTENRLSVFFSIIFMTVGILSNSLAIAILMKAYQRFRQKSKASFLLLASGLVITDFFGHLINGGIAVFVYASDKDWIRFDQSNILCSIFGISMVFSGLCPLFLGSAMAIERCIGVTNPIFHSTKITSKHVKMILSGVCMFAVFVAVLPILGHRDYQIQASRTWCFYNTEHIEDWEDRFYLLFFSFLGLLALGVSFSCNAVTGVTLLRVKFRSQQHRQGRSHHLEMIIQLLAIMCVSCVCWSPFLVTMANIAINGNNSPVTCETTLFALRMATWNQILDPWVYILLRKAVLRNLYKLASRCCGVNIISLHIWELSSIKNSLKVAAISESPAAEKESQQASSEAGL

| SMILES | inhibition [2] | inhibition [3] | also measured |
| --- | --- | --- | --- |
| O=C(O)C[C@H](Cc1ccccc1)NC(=O)[C@H](Cc1cccnc1)NC(=O)[C@@H]1CC[C@@H]2CC[C@H](NC(=O)Cc3ccccc3)C(=O)N21 | – | – | Time (Mus musculus [1]): ≤ 42 h |
| O=C(O)C[C@H](Cc1ccccc1)NC(=O)[C@H](Cc1cccnc1)NC(=O)[C@@H]1CCCN1C(=O)N(Cc1cn(-c2ccc([N+](=O)[O-])cc2)nn1)NC(=O)Cc1ccccc1 | inactive | inactive | solubility [4]: Insoluble |
| C#CCN(NC(=O)Cc1ccccc1)C(=O)N1C[C@H](F)C[C@H]1C(=O)N[C@@H](Cc1cccnc1)C(=O)N[C@H](CC(=O)O)Cc1ccccc1 | inactive | inactive | – |
| N[C@H]1C[C@@H](C(=O)N[C@@H](Cc2cccnc2)C(=O)N[C@H](CC(=O)O)Cc2ccccc2)N(C(=O)N(Cc2ccccc2)NC(=O)Cc2ccccc2)C1 | Active | Active | – |
| O=C(O)C[C@H](Cc1ccccc1)NC(=O)[C@H](Cc1cccnc1)NC(=O)[C@@H]1CC[C@H]2CC[C@H](NC(=O)Cc3ccccc3)C(=O)N21 | – | inactive | – |
| COc1ccc(C2=C3CC[C@@H](C(=O)N[C@@H](Cc4cccnc4)C(=O)N[C@H](CC(=O)O)Cc4ccccc4)N3C(=O)[C@@H](NC(=O)Cc3ccccc3)C2)cc1 | inactive | inactive | – |
| O=C(O)C[C@H](Cc1ccccc1)NC(=O)[C@H](Cc1cccnc1)NC(=O)[C@@H]1C[C@H](O)CN1C(=O)NNC(=O)Cc1ccccc1 | inactive | inactive | – |
| Cc1ccc(-n2cc(CN(NC(=O)Cc3ccccc3)C(=O)N3CCC[C@H]3C(=O)N[C@@H](Cc3cccnc3)C(=O)N[C@H](CC(=O)O)Cc3ccccc3)nn2)cc1 | inactive | inactive | – |
| [N-]=[N+]=Nc1ccc(CC(=O)N[C@H]2CC[C@H]3CC[C@@H](C(=O)N[C@@H](Cc4cccnc4)C(=O)N[C@H](CC(=O)O)Cc4ccccc4)N3C2=O)cc1 | inactive | inactive | – |
| CN(C)CC#CCN(NC(=O)Cc1ccccc1)C(=O)N1CCC[C@H]1C(=O)N[C@@H](Cc1cccnc1)C(=O)N[C@H](CC(=O)O)Cc1ccccc1 | inactive | inactive | – |
| C#CCN(NC(=O)Cc1ccccc1)C(=O)N1C[C@@H](F)C[C@H]1C(=O)N[C@@H](Cc1cccnc1)C(=O)N[C@H](CC(=O)O)Cc1ccccc1 | inactive | inactive | – |
| Nc1ccc(CC(=O)N[C@H]2CC[C@H]3CC[C@@H](C(=O)N[C@@H](Cc4cccnc4)C(=O)N[C@H](CC(=O)O)Cc4ccccc4)N3C2=O)cc1 | inactive | inactive | – |
| O=C(O)C[C@H](Cc1ccccc1)NC(=O)[C@H](Cc1cccnc1)NC(=O)[C@@H]1CCCN1C(=O)N(Cc1cn(-c2ccccc2)nn1)NC(=O)Cc1ccccc1 | inactive | inactive | – |
| N#Cc1ccc(C2=C3CC[C@@H](C(=O)N[C@@H](Cc4cccnc4)C(=O)N[C@H](CC(=O)O)Cc4ccccc4)N3C(=O)[C@@H](NC(=O)Cc3ccccc3)C2)cc1 | inactive | inactive | – |
| O=C(O)C[C@H](Cc1ccccc1)NC(=O)[C@H](Cc1cccnc1)NC(=O)[C@@H]1CCC2=C(c3ccccc3)C[C@H](NC(=O)Cc3ccccc3)C(=O)N21 | Active | Active | – |
| O=C(O)C[C@H](Cc1ccccc1)NC(=O)[C@H](Cc1cccnc1)NC(=O)[C@@H]1CCCN1C(=O)NNC(=O)Cc1ccccc1 (PhAc-[azaGly]P[3Pal][β3hF]-OH) | – | – | Activity (Mus musculus [5]): <20%; inhibition (Mus musculus [6]): Active; Time (Mus musculus [7]): 24 h |
| Cc1ccc(CN(NC(=O)Cc2ccccc2)C(=O)N2CCC[C@H]2C(=O)N[C@@H](Cc2cccnc2)C(=O)N[C@H](CC(=O)O)Cc2ccccc2)cc1 | inactive | inactive | – |
| O=C(O)C[C@H](Cc1ccccc1)NC(=O)[C@H](Cc1cccnc1)NC(=O)[C@@H]1C[C@@H](O)CN1C(=O)N(Cc1ccccc1)NC(=O)Cc1ccccc1 | inactive | inactive | – |
| O=C(O)C[C@H](Cc1ccccc1)NC(=O)[C@H](Cc1cccnc1)NC(=O)[C@@H]1C[C@H](F)CN1C(=O)N(Cc1ccccc1)NC(=O)Cc1ccccc1 | inactive | inactive | – |

| SMILES | inhibition [2] | inhibition [3] | also measured |
| --- | --- | --- | --- |
| O=C(O)C[C@H](Cc1ccccc1)NC(=O)[C@H](Cc1cccnc1)NC(=O)[C@@H]1C[C@H](O)CN1C(=O)N(Cc1ccccc1)NC(=O)Cc1ccccc1 | inactive | inactive | – |
| C#CCN(NC(=O)Cc1ccccc1)C(=O)N1C[C@@H](O)C[C@H]1C(=O)N[C@@H](Cc1cccnc1)C(=O)N[C@H](CC(=O)O)Cc1ccccc1 | inactive | inactive | – |
| O=C(O)C[C@H](Cc1ccccc1)NC(=O)[C@H](Cc1cccnc1)NC(=O)[C@@H]1C[C@@H](F)CN1C(=O)N(Cc1ccccc1)NC(=O)Cc1ccccc1 | inactive | inactive | – |
| O=C(O)C[C@H](Cc1ccccc1)NC(=O)[C@H](Cc1cccnc1)NC(=O)[C@@H]1CCC2=CC[C@H](NC(=O)Cc3ccccc3)C(=O)N21 | inactive | – | – |
| N[C@@H]1C[C@@H](C(=O)N[C@@H](Cc2cccnc2)C(=O)N[C@H](CC(=O)O)Cc2ccccc2)N(C(=O)NNC(=O)Cc2ccccc2)C1 (PhAc-[azaGly][Pro(4R-NH2)][3Pal][β3hF]-OH) | Active | Active | – |
| O=C(O)C[C@H](Cc1ccccc1)NC(=O)[C@H](Cc1cccnc1)NC(=O)[C@@H]1CCCN1C(=O)N(Cc1cn(-c2ccc(F)cc2)nn1)NC(=O)Cc1ccccc1 | inactive | inactive | – |
| O=C(O)C[C@H](Cc1ccccc1)NC(=O)[C@H](Cc1cccnc1)NC(=O)[C@@H]1C[C@H](F)CN1C(=O)NNC(=O)Cc1ccccc1 (PhAc-[azaGly][Pro(cis-4-F)][3Pal][β3hF]-OH) | Active | Active | – |
| C#CCN(NC(=O)Cc1ccccc1)C(=O)N1C[C@H](O)C[C@H]1C(=O)N[C@@H](Cc1cccnc1)C(=O)N[C@H](CC(=O)O)Cc1ccccc1 | Active | Active | – |
| O=C(O)C[C@H](Cc1ccccc1)NC(=O)[C@H](Cc1cccnc1)NC(=O)[C@@H]1C[C@H](O)[C@@H]2CC[C@H](NC(=O)Cc3ccccc3)C(=O)N12 | inactive | inactive | – |
| O=C(O)C[C@H](Cc1ccccc1)NC(=O)[C@H](Cc1cccnc1)NC(=O)[C@@H]1CCCN1C(=O)N(Cc1c[nH]nn1)NC(=O)Cc1ccccc1 | inactive | inactive | – |
| O=C(O)C[C@H](Cc1ccccc1)NC(=O)[C@H](Cc1cccnc1)NC(=O)[C@@H]1CCCN1C(=O)N(CC#CCN1CCCCC1)NC(=O)Cc1ccccc1 | inactive | inactive | – |
| O=C(O)C[C@H](Cc1ccccc1)NC(=O)[C@H](Cc1cccnc1)NC(=O)[C@@H]1C[C@@H](O)CN1C(=O)NNC(=O)Cc1ccccc1 | inactive | inactive | – |
| O=C(O)C[C@H](Cc1ccccc1)NC(=O)[C@H](Cc1cccnc1)NC(=O)[C@@H]1CCC2=C(c3ccc(OC(F)(F)F)cc3)C[C@H](NC(=O)Cc3ccccc3)C(=O)N21 | inactive | inactive | inhibition (Mus musculus [8]): Active |
| O=C(O)C[C@H](Cc1ccccc1)NC(=O)[C@H](Cc1cccnc1)NC(=O)[C@@H]1CCCN1C(=O)N(Cc1ccccc1)NC(=O)Cc1ccccc1 | – | Active | Activity (Mus musculus [5]): <20%; inhibition (Mus musculus [6]): Active; Time (Mus musculus [7]): 24 h |
| O=C(O)C[C@H](Cc1ccccc1)NC(=O)[C@H](Cc1cccnc1)NC(=O)[C@@H]1C[C@@H](O)[C@H]2CC[C@H](NC(=O)Cc3ccccc3)C(=O)N21 | inactive | inactive | – |
| O=C(O)C[C@H](Cc1ccccc1)NC(=O)[C@H](Cc1cccnc1)NC(=O)[C@@H]1C[C@@H](F)CN1C(=O)NNC(=O)Cc1ccccc1 (PhAc-[azaGly][Pro(trans-4-F)][3Pal][β3hF]-OH) | inactive | inactive | – |
| O=C(O)C[C@H](Cc1ccccc1)NC(=O)[C@H](Cc1cccnc1)NC(=O)[C@@H]1CCCN1C(=O)N(Cc1cn(-c2ccc(I)cc2)nn1)NC(=O)Cc1ccccc1 | inactive | inactive | – |
| O=C(O)C[C@H](Cc1ccccc1)NC(=O)[C@H](Cc1cccnc1)NC(=O)[C@@H]1CCCN1C(=O)N(Cc1c(F)c(F)c(F)c(F)c1F)NC(=O)Cc1ccccc1 | inactive | inactive | solubility [4]: Insoluble |
| O=C(O)C[C@H](Cc1ccccc1)NC(=O)[C@H](Cc1cccnc1)NC(=O)[C@@H]1CCCN1C(=O)N(Cc1ccc([N+](=O)[O-])cc1)NC(=O)Cc1ccccc1 | inactive | inactive | – |
